Measured values of several laboratories.
Compare with care: the assays were run in different laboratories. ≈ marks a conversion by molar mass, not a printed value.

| Structure (SMILES) | tested on | assay | test system | setting | measurement | value |
| --- | --- | --- | --- | --- | --- | --- |
| O=C(CCCCCCSc1ccc2ccccc2c1)NO | OCI-Ly1 | cell growth or viability, ATP luminescence |  | 0.5 µM, 5 days | viability | 173% |
| Cc1n[nH]c2ccc3nc(-c4ccc(C(=O)NCCN(C)C)nc4)c4c(c3c12)CCCCC4 | K562 | cell growth or viability, resazurin |  | 72 h | GI50 | 8.5 µM |
| O=C(Nc1cccc(Br)c1)c1cccc(S(=O)(=O)N2CCCCCC2)c1 | OCI-Ly1 | cell growth or viability, ATP luminescence |  | 0.1 µM, 5 days | viability | 178% |
| CN(C)CCNC(=O)c1ccc(-c2nc3ccc4[nH]ncc4c3c3c2CCCCC3)cc1 | K562 | cell growth or viability, resazurin |  | 72 h | GI50 | 1.5 µM |
| CCCCCCCCCCCCCCCCCCOc1ccc(CC(=O)OCC[N+](CC)(CC)CC)cc1 | HOP-62 | cell growth or viability, SRB |  | 10 µM | inhibition | 2.95% |
| Cc1ccc2[nH]nc(-c3nnc(Nc4ccc(O)cc4)s3)c2c1 | Staphylococcus epidermidis | microbial growth | ATCC12228 |  | MIC | 140 µg/mL (≈ 432 µM) |
| Cc1n[nH]c2ccc3nc(-c4ccc(C(=O)N(C)CCN(C)C)cc4)c4c(c3c12)CCC(F)(F)C4 | K562 | cell growth or viability, resazurin |  | 72 h | GI50 | 9.1 µM |
| O=C(CCCCCCC(=O)Nc1ccccc1)NO | OCI-Ly1 | cell growth or viability, ATP luminescence |  | 0.5 µM, 5 days | viability | 74.3% |
| CCCCCCCCCCCCCCCCCCOc1cccc(CC(=O)OCC[N+]2(C)CCCCC2)c1 | HOP-92 | cell growth or viability, SRB |  | 10 µM | inhibition | 19% |
| CN(C)CCNC(=O)c1ccc(-c2nc3ccc4[nH]ncc4c3c3c2CCCC3)c(F)c1 | K562 | cell growth or viability, resazurin |  | 72 h | GI50 | 1.1 µM |
| Cc1ccc2[nH]nc(-c3nnc(Nc4ccc(Br)cc4)s3)c2c1 | Staphylococcus epidermidis | microbial growth | ATCC12228 |  | MIC | 190 µg/mL (≈ 493 µM) |
| COC(=O)CNC(=O)C(=O)OC | OCI-Ly1 | cell growth or viability, ATP luminescence |  | 1 µM, 5 days | viability | 146% |
| CC1(C)S[C@@H]2[C@H](NC(=O)[C@H](N)c3ccccc3)C(=O)N2[C@H]1C(=O)O | Staphylococcus epidermidis | microbial growth |  | clinical isolate | MIC50 | 8 µg/mL (≈ 22.9 µM) |
| CN(C)CCNC(=O)c1ccc(-c2nc3ccc4[nH]ncc4c3c3c2CC(F)(F)CC3)cc1 | K562 | cell growth or viability, resazurin |  | 72 h | GI50 | 3.1 µM |
| Cc1ccc2[nH]nc(-c3nnc(Nc4ccc(Cl)c(Br)c4)s3)c2c1 | Staphylococcus epidermidis | microbial growth | ATCC12228 |  | MIC | 235 µg/mL (≈ 558 µM) |
| CCCCCCCCCCCCCCCCCCOc1cccc(CC(=O)OCC[N+]2(C)CCOCC2)c1 | HOP-92 | cell growth or viability, SRB |  | 10 µM | inhibition | 13.9% |
| C=C[C@]1(C)C[C@@H](OC(=O)CS[C@@H]2C[C@H]3CC[C@@H](C2)N3C)[C@]2(C)[C@H](C)CC[C@]3(CCC(=O)[C@H]32)[C@@H](C)[C@@H]1O | Staphylococcus epidermidis | microbial growth | MRSE | clinical isolate | MIC90 | 0.0625 µg/mL |
| CN(C)CCN(C)C(=O)c1ccc(-c2nc3ccc4[nH]ncc4c3c3c2CCCCC3)cn1 | K562 | cell growth or viability, resazurin |  | 72 h | GI50 | 9.2 µM |

| Structure (SMILES) | tested on | assay | test system | setting | measurement | value |
| --- | --- | --- | --- | --- | --- | --- |
| CCCCCCCCCCCCCCCCCCOc1cccc(CC(=O)OCC[N+](C)(C)C)c1 | HOP-92 | cell growth or viability, SRB |  | 10 µM | inhibition | 12.2% |
| CC(=O)OC[C@H]1O[C@@H](n2cnc(N)nc2=O)[C@H](OC(C)=O)[C@@H]1OC(C)=O | OCI-Ly1 | cell growth or viability, ATP luminescence |  | 1 µM, 5 days | viability | 153% |
| Cc1cc(O)cc(Nc2nnc(-c3n[nH]c4ccc(C)cc34)s2)c1 | Staphylococcus epidermidis | microbial growth | ATCC12228 |  | MIC | 201 µg/mL (≈ 596 µM) |
| O=C(/C=C/c1cccc(C(=O)NO)c1)NO | OCI-Ly1 | cell growth or viability, ATP luminescence |  | 0.5 µM, 5 days | viability | 108% |
| COc1c(N2C[C@@H]3CCCN[C@@H]3C2)c(F)cc2c(=O)c(C(=O)O)cn(C3CC3)c12 | Staphylococcus epidermidis | microbial growth, broth dilution |  | clinical isolate | MIC50 | 0.5 µg/mL (≈ 1.25 µM) |
| Cc1c2c(nn1C)CSCc1cc(n(C)n1)CSc1cc(c3ccccc3c1)OCCCc1c(C(=O)O)n(C)c3c-2c(Cl)ccc13 | Staphylococcus epidermidis | microbial growth, broth dilution |  | clinical isolate | MIC90 | 12.5 µM |
| Cc1n[nH]c2ccc3nc(-c4ccc(C(=O)NCCN(C)C)cc4)c4c(c3c12)CCC(C)(C)C4 | K562 | cell growth or viability, resazurin |  | 72 h | GI50 | 6.4 µM |
| CCCCCCCCCCCCCCCCCCOc1ccc(CC(=O)OCC[N+]2(C)CCCCC2)cc1 | HOP-92 | cell growth or viability, SRB |  | 10 µM | inhibition | 2.18% |
| CN[C@H](CC(C)C)C(=O)N[C@H]1C(=O)N[C@@H](CC(N)=O)C(=O)N[C@H]2C(=O)N[C@H]3C(=O)N[C@H](C(=O)N[C@H](C(=O)O)c4cc(O)cc(O)c4-c4cc3ccc4O)[C@H](O)c3ccc(c(Cl)c3)Oc3cc2cc(c3O[C@@H]2O[C@H](CO)[C@@H](O)[C@H](O)[C@H]2O[C@H]2C[C@](C)(N)[C@H](O)[C@H](C)O2)Oc2ccc(cc2Cl)[C@H]1O | Staphylococcus epidermidis | microbial growth |  | clinical isolate | MIC50 | 0.5 µg/mL (≈ 0.345 µM) |
| CCCCCCCCCCCCCCCCCCOc1ccccc1CC(=O)OCCC[N+](C)(C)C | HOP-62 | cell growth or viability, SRB |  | 10 µM | inhibition | 32.9% |
| Cc1ccc2[nH]nc(-c3nnc(Nc4ccc(Cl)cc4)s3)c2c1 | Staphylococcus epidermidis | microbial growth | ATCC12228 |  | MIC | 133 µg/mL (≈ 389 µM) |
| CCCCCCCCCCCCCCCCCCOc1ccccc1CC(=O)OCC[N+]1(C)CCCCC1 | HOP-62 | cell growth or viability, SRB |  | 10 µM | inhibition | 30% |
| O=C(NCCc1ccccn1)c1ccc(-c2nc3ccc4[nH]ncc4c3c3c2CCCC3)cc1 | K562 | cell growth or viability, resazurin |  | 72 h | GI50 | 8.4 µM |
| CC(=O)NC[C@H]1CN(c2ccc(N3CCOCC3)c(F)c2)C(=O)O1 | Staphylococcus epidermidis | microbial growth | MRSE | clinical isolate | MIC90 | 2 µg/mL |
| O=C(Nc1ccc(Cl)cc1)C1CCCN(C(=O)c2cc(C(F)(F)F)cc(C(F)(F)F)c2)C1 (racemic) | OCI-Ly1 | cell growth or viability, ATP luminescence |  | 1 µM, 5 days | viability | 161% |
| CC[C@H]1OC(=O)[C@H](C)[C@@H](O[C@H]2C[C@@](C)(OC)[C@@H](O)[C@H](C)O2)[C@H](C)[C@@H](O[C@@H]2O[C@H](C)C[C@H](N(C)C)[C@H]2O)[C@](C)(O)C[C@@H](C)/C(=N\OCOCCOC)[C@H](C)[C@@H](O)[C@]1(C)O | Staphylococcus epidermidis | microbial growth |  | clinical isolate | MIC50 | 32 µg/mL (≈ 38.2 µM) |
| O=C(NO)c1ccc(CC(=O)N(CCO)c2ccccc2)cc1 | OCI-Ly1 | cell growth or viability, ATP luminescence |  | 1 µM, 5 days | viability | 74.7% |
| CCCCCCCCCCCCCCCCCCOc1cccc(CC(=O)OCCC[N+](C)(C)C)c1 | HOP-92 | cell growth or viability, SRB |  | 10 µM | inhibition | 22.4% |
